We go through 14 compounds from PubChem BioAssay.

The source made the active and inactive calls.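 How the source made its calls, unless noted: active means inhibition above 20% together with a positive visual image hit; inconclusive means visual image hit but inhibition not above 20%; inactive means no visual image hit.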

Test [1] in a line: inhibitors of TNFa-induced NFkB p65 translocation, primary screen, imaging, HUVEC, MLSMR starter and 10KST1 sets (AID 438).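 Further: compound added about 3h40 before a 20 min TNFalpha stimulation.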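 On inhibition: signal is the nuclear over cytoplasmic p65 intensity ratio per well.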 The settings on record: HUVEC TNFa-induced p65 nuclear translocation; cell count: measured here: nuclei count (cytotoxicity indicator), at 2.08 µM; inhibition: at 2 µM, stronger effect = higher value, 0% TNFa-plus-vehicle, 100% no-TNFa wells.
Test [2] is described as follows: inhibitors of mutant huntingtin aggregation, primary screen, imaging, exon1htt(103Q)mCFP cells, high-content imaging (AID 483;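 active means visual image review flags a hit and inhibition of aggregation exceeds 20%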;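 further: compound exposure lasted 3 days before fixation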;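 on nuclei count: percent of the per-plate median nuclei count of sample wells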). The following applies: exon1htt(103Q)mCFP cell line, aggregate imaging, at 2 µM; inhibition of aggregation: stronger effect = higher value; nuclei count: measured here: cell count, toxicity.
Test [3] is described as follows: inhibitors of E-selectin induction by TNFa, primary screen, imaging, HUVEC, immunofluorescence, MLSMR starter and 10KST1 sets (AID 487;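 active means visually confirmed hit in the image check and inhibition above 20%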;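 on inhibition: signal is fraction of cell area covered by stained E-selectin grains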;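 on nuclei count: 100% = median nuclei count of all wells on the same plate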). The settings on record: HUVEC TNFalpha-induced E-selectin immunofluorescence imaging, at 2 µM; inhibition: stronger effect = higher value; nuclei count: measured here: cell number, toxicity.
For test [4], the target named is Voltage-gated potassium channel subunit beta-2 (Rattus norvegicus) (UniProt P62483). In words: KvBeta enzyme negative modulators, primary screen, biochemical, NADPH fluorescence (AID 622;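 active means fluorescence slope higher than the sample average by over 3 SD, cut at about -0.22 in these data, passing the limit was not always enough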;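 further: slope of raw intensity against log time taken from 70 to 1610 s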). The following applies: recombinant KvBeta, 4-cyanobenzaldehyde reduction, at 10 µM, stronger effect = higher value.
Test [5] has the same target. Kind of test: KvBeta positive modulators, primary screen, biochemical, NADPH fluorescence (AID 623;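 active means NADPH fluorescence slope more negative than the mean of all samples by about 3 SD, 99.7% confidence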;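 further: fluorescence intensity change per second fitted from 20 to 320 s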). The following applies: Recombinant KvBeta, NADPH fluorescence decrease slope, 10 min; at 10 µM; stronger effect = lower value.
Test [6] concerns the target Muscarinic acetylcholine receptor M4 (Homo sapiens) (UniProt P08173). Kind of test: compounds altering M4/GIRK thallium flux, either direction, primary screen, M4 allosteric agonist project, cell-based, HEK293 M4/GIRK, BTC-AM (AID 625;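 active means fluorescence slope after compound addition differing from the mean of all tested samples at 99.7% confidence, mostly higher but some lower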;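 further: thallium influx through GIRK channels coupled to M4 in HEK293 cells with BTC-AM dye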). The following applies: at 10 µM, actives lie on both sides. Summed up:
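Assay system: HEK293 cells with M4 receptor and GIRK channels / Controls: carbachol and DMSO controls / Schedule: 1 h dye loading, 2 min kinetic read / Technique: kinetic fluorescence with BTC-AM dye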

Test [7] can be described thus: inhibitors of Sendai virus-induced IRF3 signaling, primary screen, TLR/RLR signaling modifier project, cell-based, Sendai virus stimulus, luciferase, 10K MLSCN set (AID 602276;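 active means inhibition at or above 50% at 10 µM; inactive means inhibition below 50%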;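 further: firefly luciferase from ISG56 promoter only with Renilla not read in this screen; 0% = Sendai virus plus DMSO and 100% = medium plus DMSO without virus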). The settings on record: HEK293 RL24 IRF3 luciferase reporter, at 10 µM, stronger effect = higher value.
Test [8] in a line: inhibitors of poly I:C-induced TLR3 signaling, primary screen, cell-based, poly I:C stimulus, luciferase, 10K MLSCN set (AID 602277;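 active means inhibition of the reporter signal at or above 50%; inactive means inhibition below 50%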). The settings on record: HEK293-TLR3 RL24 IRF3 luciferase reporter, at 10 µM, stronger effect = higher value.

Sequence of Voltage-gated potassium channel subunit beta-2 (Rattus norvegicus) (P62483 whole entry, looked up): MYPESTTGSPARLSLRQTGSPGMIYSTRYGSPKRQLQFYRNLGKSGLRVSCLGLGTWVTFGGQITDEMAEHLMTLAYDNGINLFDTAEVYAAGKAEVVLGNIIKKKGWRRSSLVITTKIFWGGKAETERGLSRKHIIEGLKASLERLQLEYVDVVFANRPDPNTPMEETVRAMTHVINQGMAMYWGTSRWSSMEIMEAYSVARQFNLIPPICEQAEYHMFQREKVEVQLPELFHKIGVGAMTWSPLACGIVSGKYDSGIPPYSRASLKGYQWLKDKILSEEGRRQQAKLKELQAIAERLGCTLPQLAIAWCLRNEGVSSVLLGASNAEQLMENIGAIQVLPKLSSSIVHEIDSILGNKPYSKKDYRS
Sequence of Muscarinic acetylcholine receptor M4 (Homo sapiens) (P08173 whole entry, looked up): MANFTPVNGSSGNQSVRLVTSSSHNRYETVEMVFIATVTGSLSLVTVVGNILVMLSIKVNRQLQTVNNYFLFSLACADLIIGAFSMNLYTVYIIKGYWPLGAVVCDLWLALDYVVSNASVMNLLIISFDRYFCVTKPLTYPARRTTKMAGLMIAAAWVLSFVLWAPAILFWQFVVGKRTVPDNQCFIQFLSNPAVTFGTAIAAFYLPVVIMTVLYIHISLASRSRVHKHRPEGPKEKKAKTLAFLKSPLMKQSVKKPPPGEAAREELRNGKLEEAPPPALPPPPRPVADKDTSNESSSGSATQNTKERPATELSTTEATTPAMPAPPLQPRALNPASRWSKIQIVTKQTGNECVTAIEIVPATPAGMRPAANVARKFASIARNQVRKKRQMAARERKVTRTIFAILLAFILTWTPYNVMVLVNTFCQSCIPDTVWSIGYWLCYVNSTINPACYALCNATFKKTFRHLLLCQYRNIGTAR

Consider `Nc1sccc1C(=O)c1ccccc1`, for which the cell count in test [1] stood at 339. The inhibition is -5.4% (inactive) in test [1], -45.7% (inactive) in test [3], -12.1% (inactive) in test [7] and -9.56% (inactive) in test [8]. Besides, the inhibition of aggregation in test [2] was 5.8% (inactive). The nuclei count came out at 110% in test [2] and 129% in test [3]. Moreover, the figures for the fluorescence slope in test [4] and in test [6] were -0.563 (inactive) and 0.00467 (inactive), respectively. For the same compound, the NADPH fluorescence slope in test [5] is 7.1e-06 (inactive).

In the case of `FC(F)(F)c1nnc2ccc(NCn3nnc4ccccc43)nn12`, the cell count in test [1] came to 562. Further, the inhibition in test [1] is -27.6% (inactive); in test [3], 16.1% (inactive); in test [7] it was 12.7% (inactive); in test [8], 3.14% (inactive). For the same compound, in test [2], the inhibition of aggregation is 18.9% (inactive). Besides, the nuclei count stood at 85.2% in test [2] and 94.1% in test [3]. Besides, the fluorescence slope was -0.434 (inactive) in test [4] and 0.00533 (inactive) in test [6]. The NADPH fluorescence slope in test [5] was 3.1e-05 (inactive).

As to `CCOC(=O)C1C(=O)OC(C)(C)C1C(C)C(=O)c1ccc(OC)cc1` (centres undefined), the cell count in test [1] was determined as 605. The inhibition in test [1] is -6.4% (inactive); in test [3], 3.9% (inactive); in test [7] it was 21.2% (inactive); in test [8] it was 23.4% (inactive). The inhibition of aggregation in test [2] was -4.2% (inactive). Also, the nuclei count in test [2] was determined as 42.1%; in test [3], 92.7%. Besides, the results for the fluorescence slope in test [4] and in test [6] were -0.47 (inactive) and 0.00448 (inactive), respectively. In addition, in test [5], the NADPH fluorescence slope is 3.2e-06 (inactive).

`C=CCn1c(Cc2csc(N)n2)nnc1SCC(=O)OCC`: the cell count in test [1] was 313. Moreover, the inhibition was -3.5% (inactive) in test [1], 25.2% (inactive) in test [3], 4.87% (inactive) in test [7] and 10% (inactive) in test [8]. For the same compound, in test [2], the inhibition of aggregation is 18.2% (inactive). Also, the nuclei count in test [2] came out at 86.3%; in test [3], 77.4%. Further, the fluorescence slope in test [4] was -0.48 (inactive); in test [6], 0.00546 (inactive). The NADPH fluorescence slope in test [5] is -2.5e-05 (inactive).

As for `Cc1ccc(-n2nc(C(=O)N3CCN(C)CC3)c3c4ccccc4n(C)c3c2=O)cc1`, the cell count in test [1] is 264. Moreover, the inhibition in test [1] is 5.9% (inactive); in test [3], -38.3% (inactive); in test [7], 19.7% (inactive); in test [8] it was 35.7% (inactive). In addition, the inhibition of aggregation in test [2] was -10.3% (inactive). Also, the nuclei count in test [2] worked out at 90.9%; in test [3], 119%. Besides, the fluorescence slope in test [4] is -0.523 (inactive); in test [6], 0.00583 (inactive). For the same compound, the NADPH fluorescence slope in test [5] is -2e-05 (inactive).

Regarding `O=C(c1cc(-c2cccs2)on1)N1CCc2ccccc2C1`, the cell count in test [1] was 490. In addition, the inhibition was -4.5% (inactive) in test [1], -28.9% (inactive) in test [3], 4.86% (inactive) in test [7] and -18.5% (inactive) in test [8]. Moreover, in test [2], the inhibition of aggregation is -23.8% (inactive). Also, the nuclei count in test [2] was determined as 106%; in test [3] it was 96.8%. Further, the fluorescence slope in test [4] was -0.441 (inactive); in test [6], 0.00464 (inactive). In addition, in test [5], the NADPH fluorescence slope is -4.4e-06 (inactive).

For `O=C(CSc1nc2ccccc2c(=O)n1CCC(=O)N1CCCCC1)NCc1ccccc1`, the cell count in test [1] was found to be 495. Also, the inhibition in test [1] is -7.5% (inactive); in test [3], 16.9% (inactive); in test [7], 17.4% (inactive); in test [8], 24.1% (inactive). Also, in test [2], the inhibition of aggregation was 1% (inactive). The nuclei count was determined as 103% in test [2] and 101% in test [3]. Also, the fluorescence slope in test [4] is -0.507 (inactive); in test [6], 0.00538 (inactive). Also, the NADPH fluorescence slope in test [5] is 1.6e-05 (inactive).

`CCn1cnc2cc(NCc3cccc(OC)c3O)ccc21`: the cell count in test [1] came out at 322. The inhibition is -2.8% (inactive) in test [1], -18.2% (inactive) in test [3], -3.88% (inactive) in test [7] and -26.2% (inactive) in test [8]. The inhibition of aggregation in test [2] was -3.1% (inactive). For the same compound, the nuclei count in test [2] came out at 94.7%; in test [3] it was 88%. The fluorescence slope in test [4] is -0.437 (inactive); in test [6], 0.00434 (inactive). In addition, in test [5], the NADPH fluorescence slope is -4.8e-05 (inactive).

On to `O=C(NCc1cccs1)C(Cc1ccccc1)NS(=O)(=O)c1cccs1` (centres undefined), for which the cell count in test [1] stood at 469. The inhibition is -1.7% (inactive) in test [1], -26.1% (inactive) in test [3], 14.7% (inactive) in test [7] and 15.2% (inactive) in test [8]. In addition, the inhibition of aggregation in test [2] is 0% (inactive). Besides, the nuclei count in test [2] amounted to 108%; in test [3] it was 111%. Besides, the values for the fluorescence slope in test [4] and in test [6] were -0.437 (inactive) and 0.00454 (inactive), respectively. Moreover, the NADPH fluorescence slope in test [5] was -0.000238 (active).

Take `O=C(Cn1c(=O)n(Cc2ccc3c(c2)OCO3)c(=O)c2ccccc21)N1CCCc2ccccc21`: in test [1], the cell count is 680. In addition, the inhibition is -6.8% (inactive) in test [1], -22.2% (inactive) in test [3], 21.3% (inactive) in test [7] and 26.4% (inactive) in test [8]. In addition, the inhibition of aggregation in test [2] was -11.1% (inactive). The nuclei count in test [2] came to 87.9%; in test [3], 109%. In addition, the fluorescence slope in test [4] was -0.595 (inactive); in test [6], 0.00433 (inactive). The NADPH fluorescence slope in test [5] was -6.4e-06 (inactive).

For `COc1cc(OC)cc(-c2nc3cc(C)ccc3o2)c1`, the cell count in test [1] was 424. Further, the inhibition in test [1] was 1.7% (inactive); in test [3], -55.4% (inactive); in test [7], -23.5% (inactive); in test [8], -45.9% (inactive). Moreover, the inhibition of aggregation in test [2] is -2% (inactive). Further, the nuclei count worked out at 90.1% in test [2] and 99.4% in test [3]. In addition, the fluorescence slope in test [4] is -0.55 (inactive); in test [6], 0.00552 (inactive). Moreover, the NADPH fluorescence slope in test [5] was -4.6e-05 (inactive).

With `CCOC(=O)c1cc(C)n(CCCN2CCOCC2)c1C`, the cell count in test [1] turned out to be 678. Also, the inhibition in test [1] was 2.6% (inactive); in test [3], -162% (inactive); in test [7], 0.506% (inactive); in test [8], 19.3% (inactive). Also, in test [2], the inhibition of aggregation is -5.8% (inactive). Moreover, the nuclei count worked out at 114% in test [2] and 109% in test [3]. Further, the fluorescence slope in test [4] is -0.473 (inactive); in test [6], 0.00505 (inactive). Moreover, the NADPH fluorescence slope in test [5] is 1.5e-05 (inactive).

In the case of `COC(=O)Cc1[nH]nc2c1C(C1C=CCCC1)C(C#N)=C(N)O2` (centres undefined), in test [1], the cell count came out at 592. Further, the inhibition in test [1] is 5.7% (inactive); in test [3], -0.2% (inactive); in test [7], 18.7% (inactive); in test [8], 26.3% (inactive). In addition, in test [2], the inhibition of aggregation was 7.6% (inactive). Moreover, the nuclei count in test [2] was determined as 90.6%; in test [3], 117%. The figures for the fluorescence slope in test [4] and in test [6] were -0.41 (inactive) and 0.00509 (inactive), respectively. In addition, the NADPH fluorescence slope in test [5] is 2.6e-05 (inactive).

`CCCc1cn(S(=O)(=O)c2ccc(OC)cc2OC)nc1N`: the cell count in test [1] came out at 364. In addition, the inhibition is -8.7% (inactive) in test [1], -38.9% (inactive) in test [3], -0.283% (inactive) in test [7] and 5.1% (inactive) in test [8]. Besides, the inhibition of aggregation in test [2] is 7.3% (inactive). Besides, the figures for the nuclei count in test [2] and in test [3] were 100% and 119%, respectively. Moreover, the fluorescence slope is -0.537 (inactive) in test [4] and 0.00411 (inactive) in test [6]. Moreover, in test [5], the NADPH fluorescence slope is -3.9e-05 (inactive).
